Activity calls are given as the source filed them. No cut-off for these calls is given here.
Legend:
HL-60 = assay: Cytotoxicity against human HL60 cells up to 10 uM after 48 to 72 hrs by alamar blue assay; format: cell-based
HCC 2998 = assay: Cytotoxicity against human HCC2998 cells up to 10 uM after 48 to 72 hrs by alamar blue assay; format: cell-based
SF-539 = assay: Cytotoxicity against human SF539 cells up to 10 uM after 48 to 72 hrs by alamar blue assay; format: cell-based
Cryptosporidium parvum [1] = assay: Antiparasitic activity against Cryptosporidium parvum sporozoites infected in human HCT8 cells assessed as reduction of parasites level treated 1 hr after infection measured after 24 hrs; format: functional, organism-based; conditions: HCT-8
Outline: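 HCT-8 human intestinal cells infected with C. parvum sporozoites at a 1:1 ratio of HCT-8 cells to sporozoites. Cultures were exposed to a range of inhibitor concentrations starting 1 h after infection. Parasite numbers were counted after 24 h of infection.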

[2] = Cytotoxicity against human CRL8155 cells up to 10 uM after 48 to 72 hrs by alamar blue assay; format: cell-based
Cryptosporidium parvum [3] = assay: Antiparasitic activity against Cryptosporidium parvum sporozoites infected in human HCT8 cells assessed as reduction of parasites level treated immediately after infection measured after 24 hrs; format: functional, organism-based; conditions: HCT-8
Outline: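 Human intestinal HCT-8 cells were infected with C. parvum sporozoites, one sporozoite per host cell. Inhibitor was added at varying concentrations at the time of infection. Parasites present were counted 24 h after infection.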

Toxoplasma gondii = assay: Antiparasitic activity against Toxoplasma gondii infected in human fibroblasts assessed as reduction of parasite invasion; format: functional, organism-based
[4] = target: T1, Calmodulin-domain protein kinase 1 (Toxoplasma gondii, UniProt Q9BJF5); format: cell-free, Plasma
T1 sequence (Q9BJF5 whole entry): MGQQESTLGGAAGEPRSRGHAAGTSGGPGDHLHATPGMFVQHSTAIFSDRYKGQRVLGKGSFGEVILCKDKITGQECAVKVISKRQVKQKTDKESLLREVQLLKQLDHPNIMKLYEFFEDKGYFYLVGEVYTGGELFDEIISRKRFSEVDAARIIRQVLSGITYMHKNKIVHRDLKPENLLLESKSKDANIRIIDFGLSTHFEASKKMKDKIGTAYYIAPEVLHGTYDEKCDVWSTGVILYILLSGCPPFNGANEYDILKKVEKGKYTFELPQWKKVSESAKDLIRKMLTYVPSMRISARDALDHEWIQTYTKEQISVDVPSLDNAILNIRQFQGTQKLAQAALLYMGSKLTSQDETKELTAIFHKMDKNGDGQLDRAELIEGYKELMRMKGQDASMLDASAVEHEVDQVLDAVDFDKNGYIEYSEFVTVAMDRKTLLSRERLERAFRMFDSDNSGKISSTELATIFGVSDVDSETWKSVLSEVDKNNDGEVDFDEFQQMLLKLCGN

Row | Structure (SMILES) | Activity (HL-60) | Activity (HCC 2998) | Activity (SF-539) | Activity (Cryptosporidium parvum [1]) | Activity [2] | Activity (Cryptosporidium parvum [3]) | Activity (Toxoplasma gondii) | IC50 [4]
1 | CC(C)n1nc(Cc2cccc3ccccc23)c2c(N)ncnc21 | Non-toxic | Non-toxic | Non-toxic | Dose-dependent effect | Non-toxic | Dose-dependent effect | Active | 
2 | Nc1ncnc2c1c(Cc1cccc3ccccc13)nn2CC1CCNCC1 | Non-toxic | Non-toxic | Non-toxic |  | Non-toxic |  |  | 
3 | CS(=O)(=O)N1CCC(n2nc(Cc3cccc4ccccc34)c3c(N)ncnc32)CC1 | Non-toxic | Non-toxic | Non-toxic |  | Non-toxic |  |  | 
4 | CC(C)c1cccc(-c2nn(C(C)C)c3ncnc(N)c23)c1 | Non-toxic | Non-toxic | Non-toxic |  | Non-toxic |  |  | 
5 | CC(C)n1nc(-c2ccc(Cl)c(Cl)c2)c2c(N)ncnc21 | Non-toxic | Non-toxic | Non-toxic |  | Non-toxic |  |  | 
6 | CCOc1ccc2cc(-c3nn(C(C)C)c4ncnc(N)c34)ccc2c1 | Non-toxic | Non-toxic | Non-toxic |  | Non-toxic |  |  | 
7 | COc1ccc2cc(-c3nn(C(C)C)c4ncnc(N)c34)ccc2c1 | Non-toxic | Non-toxic | Non-toxic |  | Non-toxic |  |  | 
8 | CCN1CCC(CCn2nc(Cc3cccc4ccccc34)c3c(N)ncnc32)CC1 | Non-toxic | Non-toxic | Non-toxic |  | Non-toxic |  |  | 
9 | CC(C)n1nc(-c2ccc3c(c2)sc2ccccc23)c2c(N)ncnc21 |  |  |  |  |  |  |  | > 3 µM
10 | CC(C)(C)n1nc(Cc2cccc3ccccc23)c2c(N)ncnc21 | Non-toxic | Non-toxic | Non-toxic |  | Non-toxic |  |  | 
11 | CCN1CCC(n2nc(Cc3cccc4ccccc34)c3c(N)ncnc32)CC1 | Non-toxic | Non-toxic | Non-toxic |  | Non-toxic |  |  | 
12 | CC(C)n1nc(-c2cnc3ccccc3c2)c2c(N)ncnc21 | Non-toxic | Non-toxic | Non-toxic |  | Non-toxic |  |  | 
13 | CC(C)n1nc(-c2ccc3ccccc3c2)c2c(N)ncnc21 | Non-toxic | Non-toxic | Non-toxic |  | Non-toxic |  |  | 
14 | CCN1CCC(Cn2nc(Cc3cccc4ccccc34)c3c(N)ncnc32)CC1 | Non-toxic | Non-toxic | Non-toxic |  | Non-toxic |  |  | 
15 | CC(C)(C)n1nc(-c2ccc3ccccc3c2)c2c(N)ncnc21 | Non-toxic | Non-toxic | Non-toxic | Dose-dependent effect | Non-toxic | Dose-dependent effect | Active | 
16 | CC(C)(C)n1nc(-c2cccc3ccccc23)c2c(N)ncnc21 | Non-toxic | Non-toxic | Non-toxic | Dose-dependent effect | Non-toxic | Dose-dependent effect |  | 
